Test results taken from ChEMBL document CHEMBL3286242, “Design, synthesis and biological evaluation of arylcinnamide hybrid derivatives as novel anticancer agents” (Eur J Med Chem, 2014).
Active and inactive are the calls of the source. No cut-off for these calls is given here.

Columns and labels:
[1] = system: LoVo; assay: Cytotoxicity against human LoVo cells assessed as growth inhibition after 72 hrs by MTT assay; assay type: functional, cell-based
[2] = system: Jurkat; assay: Cytotoxicity against human Jurkat cells assessed as growth inhibition after 72 hrs by MTT assay; assay type: functional, cell-based
[3] = system: MCF7; assay: Cytotoxicity against human MCF7 cells assessed as growth inhibition after 72 hrs by MTT assay; assay type: functional, cell-based; conditions: MCF7, 72 h
[4] = system: PBMC; assay: Cytotoxicity against human resting PBMC assessed as growth inhibition after 72 hrs by MTT assay; assay type: cell-based
Outline: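 Healthy-donor PBMC from Lymphoprep gradient, rested overnight in RPMI-1640/10% FBS; non-adherent cells at 5 × 10^5 cells/mL without PHA, treated 72 h with varying concentrations; viability by MTT; IC50 mean ± SEM, three separate experiments.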

[5] = system: PBMC; assay: Cytotoxicity against human PHA-stimulated PBMC assessed as growth inhibition after 72 hrs by MTT assay; assay type: functional, cell-based
[6] = Selectivity ratio of IC50 for human resting PBMC to IC50 for human Jurkat cells; assay type: ADME, cell-based; conditions: resting PBMC versus Jurkat cells, read-out: Ratio IC50
[7] = Selectivity ratio of IC50 for human resting PBMC to IC50 for human CEM cells; assay type: ADME, cell-based, CCRF-CEM; conditions: resting PBMC versus CEM cells, read-out: Ratio IC50
[8] = Cytotoxicity against human CEM/VBL100 cells assessed as growth inhibition after 72 hrs by MTT assay; assay type: functional, cell-based; conditions: CEM/VBL100, 72 h
[9] = system: LoVo; assay: Resistance ratio of IC50 for human LoVo/DX cells to IC50 for human LoVo cells; assay type: functional
Outline: (§1)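 Ratio of IC50 in resistant line to IC50 in parental line (CEMVbl-100/CEM; LoVoDoxo/LoVo), each IC50 from 72 h MTT dose–response curves, ≥3 independent experiments.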

[10] = system: CCRF-CEM; assay: Resistance ratio of IC50 for human CEM/VBL100 cells to IC50 for human CEM cells; assay type: functional; outline: as §1
[11] = system: HeLa; assay: Induction of apoptosis in human HeLa cells assessed as increase in Bid protein expression at 1 uM after 24 hrs by Western blotting analysis; assay type: functional, cell-based
[12] = system: HeLa; assay: Induction of apoptosis in human HeLa cells assessed as increase in Bax protein expression at 1 to 2.5 uM after 24 to 48 hrs by Western blotting analysis; assay type: functional, cell-based
[13] = system: HeLa; assay: Induction of apoptosis in human HeLa cells assessed as increase in Bak protein expression at 1 to 2.5 uM after 24 to 48 hrs by Western blotting analysis; assay type: functional, cell-based
[14] = biological target: Tubulin (Homo sapiens) (UniProt P68371+Q9H4B7+P0DPH7+P68366+Q13509+Q71U36+P04350+Q3ZCM7+P07437+P68363+Q9BQE3+Q6PEY2+Q13885+Q9BVA1+Q9BUF5); assay: Inhibition of tubulin polymerization in human HeLa cells assessed as microtubule disruption at 2.5 to 5 uM after 24 hrs by immunofluorescence microscopy relative to untreated control; assay type: cell-based
Outline: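 HeLa cells exposed 24 h to 2.5 or 5.0 μM versus untreated; fixed in cold 4% formaldehyde 15 min, stained with anti-β-tubulin monoclonal (1:1000) and Alexa secondary (1:2000), DAPI counterstain; imaged by confocal microscopy at 20×.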

[15] = system: HeLa; assay: Cell cycle arrest in human HeLa cells assessed as reduction in S phase after 24 hrs by propidium iodide staining-based flow cytometry; assay type: functional
Outline: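 HeLa cells in exponential growth (2.5 × 10^5) treated 24 h at various concentrations; ethanol-fixed (70%, ice-cold), lysed with RNase A/0.1% Triton X-100, PI-stained; DNA content by flow cytometry, phase percentages from DNA histograms.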

[16] = system: HeLa; assay: Induction of apoptosis in human HeLa cells at 0.62 to 5 uM after 24 to 48 hrs by Annexin V/FITC staining-based flow cytometry; assay type: functional, cell-based
Outline: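 HeLa cells treated 24 or 48 h at indicated concentrations, then stained with annexin-V-FITC plus PI; flow cytometry with 488 nm excitation, 525 and 585 nm emission; live, early/late apoptotic and necrotic populations distinguished; means of three independent experiments.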

[17] = system: HeLa; assay: Induction of apoptosis in human HeLa cells assessed as cell viability at 2.5 uM after 48 hrs by MTT assay in presence of dithiothreitol; assay type: functional, cell-based
Outline: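 HeLa cells exposed to 2.5 μM compound for 48 h with scavengers (NAC 100 μM, GSH 1 mM or DTT 1 mM, among others); viability by MTT; means ± SEM of four independent experiments, Student's t-test.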

[18] = system: HeLa; assay: Induction of apoptosis in human HeLa cells assessed as caspase activation at 2.5 uM after 48 hrs in presence of pan-caspase inhibitor z-VAD.fmk; assay type: functional, cell-based
Outline: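 HeLa cells given 2.5 μM compound for 48 h with or without 100 μM z-VAD.fmk pan-caspase inhibitor; viability measured; means ± SEM of three independent experiments, Student's t-test.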

[19] = system: HeLa; assay: Induction of apoptosis in human HeLa cells assessed as reduction in Bcl-2 protein expression at 1 to 2.5 uM by Western blotting analysis; assay type: functional, cell-based; conditions: TDE = time-dependent effect
Outline: (§2)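 HeLa cells treated at indicated concentrations and times; washed in cold PBS, lysed 30 min at 0 °C, cleared at 15 000 × g; 20 μg protein resolved on 7.5–15% gradient SDS-PAGE, blotted to PVDF, primary antibodies 2 h room temperature, peroxidase secondary 60 min, ECL detection; β-actin reprobe for loading.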

[20] = system: HeLa; assay: Induction of apoptosis in human HeLa cells assessed as caspase-3 activation after 24 to 48 hrs by Western blotting analysis; assay type: functional, cell-based; outline: as §2
[21] = system: HeLa; assay: Induction of apoptosis in human HeLa cells assessed as PARP cleavage at 1 to 2.5 uM by Western blotting analysis; assay type: functional, cell-based; conditions: TDE = time-dependent effect; outline: as §2
[22] = system: HeLa; assay: Induction of apoptosis in human HeLa cells assessed as caspase-9 activation at 1 to 2.5 uM after 24 to 48 hrs by Western blotting analysis; assay type: functional, cell-based; outline: as §2
[23] = system: HeLa; assay: Induction of apoptosis in human HeLa cells assessed as caspase-8 activation at 1 to 2.5 uM after 24 to 48 hrs by Western blotting analysis; assay type: functional, cell-based; outline: as §2
[24] = system: HeLa; assay: Induction of apoptosis in human HeLa cells assessed as reduction in Bcl-2 protein expression at 1 to 2.5 uM after 48 hrs by Western blotting analysis; assay type: functional, cell-based; outline: as §2
[25] = system: HeLa; assay: Induction of intracellular ROS generation in human HeLa cells after 1 to 6 hrs by H2DCFDA staining-based flow cytometry; assay type: functional, cell-based
Outline: (§3)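 HeLa cells treated at various concentrations and times; ROS followed by flow cytometry with H2DCFDA or hydroethidine (HE, mainly superoxide).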

[26] = system: HeLa; assay: Induction of intracellular ROS generation in human HeLa cells at 1 to 5 uM after 1 to 6 hrs by hydroethidine staining-based flow cytometry; assay type: functional, cell-based; outline: as §3
[27] = system: HeLa; assay: Induction of apoptosis in human HeLa cells assessed as mitochondrial depolarization at 1 to 5 uM after 12 hrs by JC-1 staining-based flow cytometry; assay type: functional, cell-based
[28] = system: HeLa; assay: Induction of apoptosis in human HeLa cells assessed as GSH depletion after 24 hrs by CMFDA staining-based flow cytometry; assay type: functional, cell-based
Outline: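 HeLa cells treated 24 h with compound, alone or with 100 μM NAC; harvested and loaded with 5 μM CMFDA, 30 min at 37 °C; intracellular GSH read as CMFDA fluorescence by flow cytometry; means ± SEM.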

Q: For `C=C(Br)C(=O)Nc1ccc(/C=C/C(=O)Nc2cc(OC)c(OC)c(OC)c2)cc1`, which IC50 [1] is on record?
A: The IC50 was 2.1 µM.

Q: What about the IC50 [2] of the same molecule?
A: Its IC50 is 0.41 µM.

Q: And the IC50 [3]?
A: Its IC50 is 3 µM.

Q: What about the IC50 [4] of the same molecule?
A: The IC50 was 3.5 µM.

Q: And the IC50 [5]?
A: The IC50 was 0.24 µM.

Q: What about the selectivity ratio [6] of the same molecule?
A: The selectivity ratio was 10.

Q: And the selectivity ratio [7]?
A: Its selectivity ratio is 10.

Q: What about the IC50 [8] of the same molecule?
A: The IC50 was 0.015 µM.

Q: And the “Ratio IC50” value [9]?
A: The value was 0.6.

Q: What about the “Ratio IC50” value [10] of the same molecule?
A: The value was 0.6.

Q: What about the Activity [11] of the same molecule?
A: The Activity was “inactive”.

Q: And the Activity [12]?
A: The Activity was “inactive”.

Q: And the Activity [13]?
A: The Activity was “inactive”.

Q: And the inhibition [14]?
A: The inhibition was “inactive”.

Q: And the Activity [15]?
A: The Activity was “Active”.

Q: What about the Activity [16] of the same molecule?
A: Its Activity is “Active”.

Q: And the Activity [17]?
A: Its Activity is “inactive”.

Q: What about the Activity [18] of the same molecule?
A: Its Activity is “inactive”.

Q: And the Activity [19]?
A: Its Activity is “tde”.

Q: And the Activity [20]?
A: The Activity was “Dose-dependent effect”.

Q: And the Activity [21]?
A: The Activity was “tde”.

Q: And the Activity [22]?
A: The Activity was “inactive”.

Q: And the Activity [23]?
A: Its Activity is “Active”.

Q: What about the Activity [24] of the same molecule?
A: Its Activity is “Active”.

Q: And the Activity [25]?
A: Its Activity is “Dose-dependent effect”.

Q: And the Activity [26]?
A: Its Activity is “inactive”.

Q: What about the Activity [27] of the same molecule?
A: The Activity was “Active”.

Q: And the Activity [28]?
A: Its Activity is “Dose-dependent effect”.
